Assays:
[1] = molecular target: Macrophage colony-stimulating factor 1 receptor (Homo sapiens) (UniProt P07333); assay: Inhibition of human recombinant FMS at 500 nM in presence of ATP by radiometric assay relative to control
[2] = molecular target: SRSF protein kinase 2 (Homo sapiens) (UniProt P78362); assay: Inhibition of human recombinant SRPK2 at 500 nM in presence of ATP by radiometric assay relative to control
[3] = molecular target: Mitogen-activated protein kinase 8 (Homo sapiens) (UniProt P45983); assay: Inhibition of human recombinant JNK1 at 500 nM in presence of ATP by radiometric assay relative to control
[4] = molecular target: NT-3 growth factor receptor (Homo sapiens) (UniProt Q16288); assay: Inhibition of human recombinant TRKC at 500 nM in presence of ATP by radiometric assay relative to control
[5] = molecular target: 5'-AMP-activated protein kinase catalytic subunit alpha-1 (Homo sapiens) (UniProt Q13131); assay: Inhibition of human recombinant AMPKa1 at 500 nM related to control ULK1
How it was run: (§1)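 Panel of 327 recombinant human kinases, each assayed in vitro by radiometric activity assay in duplicate at a single inhibitor concentration per compound, chosen with reference to its ULK1 inhibition. Activity remaining was expressed as percent of vehicle control, and percent inhibition was calculated as 100 minus percent activity remaining.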

[6] = molecular target: T1, Tyrosine-protein kinase receptor TYRO3 (Homo sapiens) (UniProt Q06418); assay: Inhibition of human recombinant TYRO3 at 500 nM related to control ULK1
T1 sequence (whole entry): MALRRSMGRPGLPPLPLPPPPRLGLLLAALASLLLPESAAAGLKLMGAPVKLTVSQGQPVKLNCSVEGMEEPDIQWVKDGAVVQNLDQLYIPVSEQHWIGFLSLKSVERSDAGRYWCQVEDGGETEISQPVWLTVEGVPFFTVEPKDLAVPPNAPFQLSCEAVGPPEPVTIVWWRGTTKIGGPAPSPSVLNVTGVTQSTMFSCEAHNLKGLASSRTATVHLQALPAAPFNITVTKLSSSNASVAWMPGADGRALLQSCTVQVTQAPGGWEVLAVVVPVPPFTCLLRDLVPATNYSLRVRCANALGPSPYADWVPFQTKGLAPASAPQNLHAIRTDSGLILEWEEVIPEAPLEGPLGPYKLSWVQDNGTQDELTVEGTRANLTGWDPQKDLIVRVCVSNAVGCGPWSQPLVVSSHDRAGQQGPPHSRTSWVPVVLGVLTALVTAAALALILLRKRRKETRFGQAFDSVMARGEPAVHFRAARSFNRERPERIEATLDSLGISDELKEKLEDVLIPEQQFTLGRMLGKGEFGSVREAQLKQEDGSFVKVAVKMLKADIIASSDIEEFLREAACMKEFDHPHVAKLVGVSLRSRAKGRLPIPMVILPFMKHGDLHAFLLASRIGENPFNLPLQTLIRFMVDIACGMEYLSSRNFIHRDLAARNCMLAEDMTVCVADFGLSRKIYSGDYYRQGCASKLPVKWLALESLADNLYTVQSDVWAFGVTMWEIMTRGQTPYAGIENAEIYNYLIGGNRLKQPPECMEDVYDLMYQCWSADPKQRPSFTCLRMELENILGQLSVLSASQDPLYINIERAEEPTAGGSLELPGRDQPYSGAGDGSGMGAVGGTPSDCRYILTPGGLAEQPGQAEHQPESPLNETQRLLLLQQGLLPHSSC

[7] = molecular target: Serine/threonine-protein kinase PAK 5 (Homo sapiens) (UniProt Q9P286); assay: Inhibition of human recombinant PAK5 at 15 nM in presence of ATP by radiometric assay relative to control
[8] = molecular target: Death-associated protein kinase 3 (Homo sapiens) (UniProt O43293); assay: Inhibition of human recombinant DAPK3 at 15 nM related to control ULK1
[9] = molecular target: T2, Serine/threonine-protein kinase BRSK2 (Homo sapiens) (UniProt Q8IWQ3); assay: Inhibition of human recombinant BRSK2 at 40 nM in presence of ATP by radiometric assay relative to control
T2 sequence (whole entry): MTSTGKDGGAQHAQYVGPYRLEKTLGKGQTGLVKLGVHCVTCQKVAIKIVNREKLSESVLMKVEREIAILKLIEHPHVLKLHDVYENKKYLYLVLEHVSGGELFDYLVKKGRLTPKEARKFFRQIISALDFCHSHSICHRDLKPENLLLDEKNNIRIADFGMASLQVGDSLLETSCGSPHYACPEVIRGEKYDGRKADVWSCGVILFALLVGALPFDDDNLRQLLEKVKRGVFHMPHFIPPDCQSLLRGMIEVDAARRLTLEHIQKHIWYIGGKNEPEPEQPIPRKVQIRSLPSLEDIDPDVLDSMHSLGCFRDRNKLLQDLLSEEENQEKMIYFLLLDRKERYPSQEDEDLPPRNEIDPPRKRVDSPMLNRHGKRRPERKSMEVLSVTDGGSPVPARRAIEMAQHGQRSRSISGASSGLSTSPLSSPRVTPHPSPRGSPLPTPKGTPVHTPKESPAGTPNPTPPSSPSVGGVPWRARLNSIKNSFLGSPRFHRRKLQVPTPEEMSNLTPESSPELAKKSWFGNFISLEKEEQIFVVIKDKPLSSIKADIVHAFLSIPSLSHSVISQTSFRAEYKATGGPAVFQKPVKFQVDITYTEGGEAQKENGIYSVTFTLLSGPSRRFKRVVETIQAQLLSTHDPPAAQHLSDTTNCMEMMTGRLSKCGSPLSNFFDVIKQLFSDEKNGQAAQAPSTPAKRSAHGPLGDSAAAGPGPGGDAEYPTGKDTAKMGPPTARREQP
How it was run: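 Recombinant human kinase panel (327 kinases) run as radiometric activity assays, each kinase in duplicate at one compound concentration. Activity remaining expressed relative to vehicle control; percent inhibition taken as 100% minus % activity remaining.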

[10] = molecular target: Mast/stem cell growth factor receptor Kit (Homo sapiens) (UniProt P10721); assay: Inhibition of human recombinant KIT at 40 nM in presence of ATP by radiometric assay relative to control
[11] = molecular target: MAP kinase-activated protein kinase 2 (Homo sapiens) (UniProt P49137); assay: Inhibition of human recombinant MAPKAPK2 at 40 nM related to control ULK1
[12] = molecular target: Platelet-derived growth factor receptor alpha (Homo sapiens) (UniProt P16234); assay: Inhibition of human recombinant PDGFRa at 40 nM in presence of ATP by radiometric assay relative to control
[13] = molecular target: Dual specificity mitogen-activated protein kinase kinase 2 (Homo sapiens) (UniProt P36507); assay: Inhibition of human recombinant MAP2K2 at 40 nM related to control ULK1
[14] = molecular target: Tyrosine-protein kinase receptor UFO (Homo sapiens) (UniProt P30530); assay: Inhibition of human recombinant AXL at 40 nM in presence of ATP by radiometric assay relative to control; how it was run: as §1

Chain of Death-associated protein kinase 3 (Homo sapiens) (O43293 whole entry, looked up): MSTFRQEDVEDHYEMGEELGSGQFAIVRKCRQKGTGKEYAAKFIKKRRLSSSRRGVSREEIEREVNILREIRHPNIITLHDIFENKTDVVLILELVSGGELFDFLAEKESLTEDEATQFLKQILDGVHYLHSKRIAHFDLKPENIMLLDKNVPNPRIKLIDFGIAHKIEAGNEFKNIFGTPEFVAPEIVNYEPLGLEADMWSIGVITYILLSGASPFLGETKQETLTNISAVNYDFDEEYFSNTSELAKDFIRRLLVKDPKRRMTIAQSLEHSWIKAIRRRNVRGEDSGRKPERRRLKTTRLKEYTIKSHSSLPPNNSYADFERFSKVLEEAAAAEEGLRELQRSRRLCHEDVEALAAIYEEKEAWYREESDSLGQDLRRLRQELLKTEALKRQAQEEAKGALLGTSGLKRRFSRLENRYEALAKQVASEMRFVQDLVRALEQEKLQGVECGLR
Chain of SRSF protein kinase 2 (Homo sapiens) (P78362 whole entry, looked up): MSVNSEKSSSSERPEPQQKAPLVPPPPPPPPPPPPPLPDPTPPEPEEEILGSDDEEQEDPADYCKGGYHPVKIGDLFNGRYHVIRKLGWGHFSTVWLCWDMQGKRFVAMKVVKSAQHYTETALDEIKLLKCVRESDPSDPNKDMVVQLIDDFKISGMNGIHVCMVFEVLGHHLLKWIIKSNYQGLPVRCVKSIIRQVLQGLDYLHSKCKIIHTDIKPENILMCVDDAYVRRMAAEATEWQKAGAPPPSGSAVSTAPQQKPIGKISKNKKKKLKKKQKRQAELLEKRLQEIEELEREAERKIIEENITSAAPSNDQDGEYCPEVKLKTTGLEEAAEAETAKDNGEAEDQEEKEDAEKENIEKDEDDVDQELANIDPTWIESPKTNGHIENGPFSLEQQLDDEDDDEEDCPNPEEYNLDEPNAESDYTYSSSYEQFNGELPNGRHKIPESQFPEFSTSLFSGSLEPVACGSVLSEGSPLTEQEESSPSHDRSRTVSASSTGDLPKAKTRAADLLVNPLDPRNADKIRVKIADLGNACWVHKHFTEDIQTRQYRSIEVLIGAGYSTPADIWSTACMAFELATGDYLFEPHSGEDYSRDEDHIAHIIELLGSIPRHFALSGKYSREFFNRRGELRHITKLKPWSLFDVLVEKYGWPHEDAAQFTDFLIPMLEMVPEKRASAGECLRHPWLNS
Chain of Platelet-derived growth factor receptor alpha (Homo sapiens) (P16234 whole entry): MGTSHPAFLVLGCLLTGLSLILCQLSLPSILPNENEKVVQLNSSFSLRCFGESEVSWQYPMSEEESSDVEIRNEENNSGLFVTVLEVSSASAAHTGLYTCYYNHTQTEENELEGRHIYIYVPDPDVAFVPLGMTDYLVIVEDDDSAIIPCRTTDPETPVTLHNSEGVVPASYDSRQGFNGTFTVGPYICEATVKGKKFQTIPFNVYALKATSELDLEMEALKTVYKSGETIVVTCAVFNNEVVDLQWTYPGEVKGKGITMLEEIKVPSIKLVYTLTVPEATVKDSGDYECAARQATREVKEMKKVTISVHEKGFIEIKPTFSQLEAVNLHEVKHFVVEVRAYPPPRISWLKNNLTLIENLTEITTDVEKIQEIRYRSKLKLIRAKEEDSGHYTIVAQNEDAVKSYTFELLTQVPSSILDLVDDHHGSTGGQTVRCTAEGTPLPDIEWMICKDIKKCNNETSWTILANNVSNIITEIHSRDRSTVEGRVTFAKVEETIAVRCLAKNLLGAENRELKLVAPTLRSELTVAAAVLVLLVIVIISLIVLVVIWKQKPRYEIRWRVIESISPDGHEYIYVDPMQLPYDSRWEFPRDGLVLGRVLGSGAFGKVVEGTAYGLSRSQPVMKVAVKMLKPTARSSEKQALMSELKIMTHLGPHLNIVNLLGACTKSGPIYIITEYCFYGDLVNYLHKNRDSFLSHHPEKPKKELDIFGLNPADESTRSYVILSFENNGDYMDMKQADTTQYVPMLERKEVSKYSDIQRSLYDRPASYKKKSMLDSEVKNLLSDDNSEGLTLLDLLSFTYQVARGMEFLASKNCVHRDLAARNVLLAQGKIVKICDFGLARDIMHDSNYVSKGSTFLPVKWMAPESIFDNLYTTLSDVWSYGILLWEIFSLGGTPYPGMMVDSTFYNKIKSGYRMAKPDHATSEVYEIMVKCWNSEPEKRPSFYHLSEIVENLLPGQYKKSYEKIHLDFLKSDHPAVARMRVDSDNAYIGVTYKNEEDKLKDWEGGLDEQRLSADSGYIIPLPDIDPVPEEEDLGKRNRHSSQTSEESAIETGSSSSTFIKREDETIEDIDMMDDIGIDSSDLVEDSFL
Chain of Dual specificity mitogen-activated protein kinase kinase 2 (Homo sapiens) (P36507 whole entry): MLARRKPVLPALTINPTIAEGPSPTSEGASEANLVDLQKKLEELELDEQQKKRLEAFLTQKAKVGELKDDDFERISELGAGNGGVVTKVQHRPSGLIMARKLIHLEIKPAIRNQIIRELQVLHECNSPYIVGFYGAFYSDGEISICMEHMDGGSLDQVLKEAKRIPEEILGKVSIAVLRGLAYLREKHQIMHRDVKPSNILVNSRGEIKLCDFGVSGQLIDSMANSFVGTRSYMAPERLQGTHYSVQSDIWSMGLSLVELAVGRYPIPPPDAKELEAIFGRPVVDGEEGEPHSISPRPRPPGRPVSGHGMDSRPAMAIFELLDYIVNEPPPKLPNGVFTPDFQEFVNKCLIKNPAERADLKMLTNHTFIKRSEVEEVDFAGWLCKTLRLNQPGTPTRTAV
Chain of 5'-AMP-activated protein kinase catalytic subunit alpha-1 (Homo sapiens) (Q13131 whole entry, looked up): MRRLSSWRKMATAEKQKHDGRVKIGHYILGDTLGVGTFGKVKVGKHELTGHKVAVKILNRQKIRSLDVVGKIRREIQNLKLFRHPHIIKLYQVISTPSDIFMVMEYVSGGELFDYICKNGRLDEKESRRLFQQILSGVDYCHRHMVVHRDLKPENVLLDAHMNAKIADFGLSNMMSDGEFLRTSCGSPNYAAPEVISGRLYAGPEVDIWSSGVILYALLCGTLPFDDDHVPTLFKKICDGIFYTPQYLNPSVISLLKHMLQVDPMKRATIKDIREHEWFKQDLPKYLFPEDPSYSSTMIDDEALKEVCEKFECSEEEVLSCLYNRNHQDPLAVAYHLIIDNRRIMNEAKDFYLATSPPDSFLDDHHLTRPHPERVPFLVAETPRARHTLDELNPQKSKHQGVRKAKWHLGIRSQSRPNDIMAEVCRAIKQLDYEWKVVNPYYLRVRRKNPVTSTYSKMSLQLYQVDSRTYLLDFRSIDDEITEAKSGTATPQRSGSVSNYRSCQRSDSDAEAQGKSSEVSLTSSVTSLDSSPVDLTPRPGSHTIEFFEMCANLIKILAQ
Chain of Macrophage colony-stimulating factor 1 receptor (Homo sapiens) (P07333 whole entry): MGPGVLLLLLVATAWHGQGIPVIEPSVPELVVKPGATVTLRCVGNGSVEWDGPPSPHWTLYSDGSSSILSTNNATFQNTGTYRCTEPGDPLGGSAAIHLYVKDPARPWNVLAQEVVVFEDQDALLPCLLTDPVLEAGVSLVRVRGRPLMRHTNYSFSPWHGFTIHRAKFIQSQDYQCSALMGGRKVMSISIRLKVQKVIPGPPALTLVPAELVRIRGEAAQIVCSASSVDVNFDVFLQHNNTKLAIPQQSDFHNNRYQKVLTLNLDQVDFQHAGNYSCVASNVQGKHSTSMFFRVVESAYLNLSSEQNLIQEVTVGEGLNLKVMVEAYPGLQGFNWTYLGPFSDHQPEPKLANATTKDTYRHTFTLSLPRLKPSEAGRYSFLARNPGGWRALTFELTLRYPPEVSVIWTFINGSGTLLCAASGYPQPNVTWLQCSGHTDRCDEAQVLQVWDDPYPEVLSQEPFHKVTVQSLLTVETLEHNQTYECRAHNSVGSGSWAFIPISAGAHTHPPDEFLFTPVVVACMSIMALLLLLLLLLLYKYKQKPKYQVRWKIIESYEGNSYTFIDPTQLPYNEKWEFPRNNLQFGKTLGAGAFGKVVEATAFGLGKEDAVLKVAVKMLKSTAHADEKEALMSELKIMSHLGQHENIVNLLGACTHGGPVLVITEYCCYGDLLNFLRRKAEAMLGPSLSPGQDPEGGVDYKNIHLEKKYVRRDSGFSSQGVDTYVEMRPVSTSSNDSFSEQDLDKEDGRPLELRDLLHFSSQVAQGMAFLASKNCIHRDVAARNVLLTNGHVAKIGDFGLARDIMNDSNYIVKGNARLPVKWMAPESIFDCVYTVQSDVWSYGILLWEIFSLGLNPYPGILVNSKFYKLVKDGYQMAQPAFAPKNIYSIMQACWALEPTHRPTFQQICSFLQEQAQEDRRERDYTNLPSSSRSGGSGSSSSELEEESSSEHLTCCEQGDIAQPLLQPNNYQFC
Chain of Serine/threonine-protein kinase PAK 5 (Homo sapiens) (Q9P286 whole entry, looked up): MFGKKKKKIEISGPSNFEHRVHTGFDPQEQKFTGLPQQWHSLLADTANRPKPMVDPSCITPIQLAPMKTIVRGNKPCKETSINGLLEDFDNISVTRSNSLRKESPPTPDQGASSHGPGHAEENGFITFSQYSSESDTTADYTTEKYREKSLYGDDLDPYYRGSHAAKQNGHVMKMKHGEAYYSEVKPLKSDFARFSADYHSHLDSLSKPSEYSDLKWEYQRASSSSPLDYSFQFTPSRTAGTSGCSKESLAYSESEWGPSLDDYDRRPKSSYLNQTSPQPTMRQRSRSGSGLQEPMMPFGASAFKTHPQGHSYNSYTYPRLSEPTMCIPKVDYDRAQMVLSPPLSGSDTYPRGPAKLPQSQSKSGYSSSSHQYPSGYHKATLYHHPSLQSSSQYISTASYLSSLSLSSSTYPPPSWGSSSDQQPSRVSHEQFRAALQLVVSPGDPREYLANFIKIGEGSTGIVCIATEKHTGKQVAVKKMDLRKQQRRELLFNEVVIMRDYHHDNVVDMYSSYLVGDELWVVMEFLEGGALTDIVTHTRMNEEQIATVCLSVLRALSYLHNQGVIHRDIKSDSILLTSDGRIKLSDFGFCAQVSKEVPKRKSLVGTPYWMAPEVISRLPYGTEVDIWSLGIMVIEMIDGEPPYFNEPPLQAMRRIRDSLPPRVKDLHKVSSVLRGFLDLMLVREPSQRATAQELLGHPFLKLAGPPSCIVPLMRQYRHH

## CNC(=O)c1ccccc1Oc1nc(Nc2cc(OC)c(OC)c(OC)c2)ncc1Br
[1]
  inhibition: 19%
[2]
  inhibition: 5%
[3]
  inhibition: 1%
[4]
  inhibition: 0%
[5]
  fold change (FC): 0.69
[6]
  fold change (FC): 0.14

## CC(C)[C@H](NC(=O)c1cc(-c2cnn3cc(-c4ccc(OCCN5CCCCC5)cc4)cnc23)cs1)C(F)(F)F
[7]
  inhibition: 0%
[8]
  fold change (FC): 0

## O=C(N[C@@H](C1CC1)C(F)(F)F)c1cc(-c2cnn3cc(-c4ccc(F)cc4)cnc23)cs1
[9]
  inhibition: 0%
[10]
  inhibition: 0%
[11]
  fold change (FC): 0
[12]
  inhibition: 0%
[13]
  fold change (FC): 0
[14]
  inhibition: 5%

— ChEMBL document CHEMBL5653631, “A Potent and Selective ULK1 Inhibitor Suppresses Autophagy and Sensitizes Cancer Cells to Nutrient Stress” (iScience, 2018)
